Experimental data taken from PubChem BioAssay.
Results filed as inconclusive are left out.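 Rule for the calls, unless noted: active = RAM network inhibition above 8.4% in each of two replicates, 3 SD over the compound average; inconclusive = above 8.4% inhibition in only one replicate; inactive = 8.4% inhibition or less in each replicate.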

What was measured:
[1] = S. cerevisiae growth inhibition in permissive medium (OD615), pilot counter-assay for S. cerevisiae lifespan shortening project, permissive growth control (AID 705;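 active = growth inhibition above 25% in both replicates, a cutoff set 3 SD above the mean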); conditions: OD615, 24 h, at 10 µM, stronger effect = higher value
Method in brief: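 Test system: Saccharomyces cerevisiae strain carrying genetically modified DeaD replicative-lifespan system; buffer or medium: SC raffinose/galactose permissive medium; dosing: one dose 10 µM, DMSO 0.25% final; times: 24 h exposure, 30 °C; measured by: OD at 615 nm; read-out basis: growth inhibition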

[2] = S. cerevisiae growth inhibition in restrictive medium, OD615, pilot screen, restrictive growth control, yeast lifespan reduction project (AID 706;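 active = growth inhibition above a set limit, 3 SD over mean compound inhibition, in both replicates, cut at about 43% in these data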;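 note: modified DeaD lifespan yeast strain shifted to restrictive glucose medium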); conditions: OD615, 48 h, at 10 µM, stronger effect = higher value
Method in brief: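 material = engineered S. cerevisiae DeaD strain | buffer or medium = glucose-based CSMM-D restrictive medium | dosing = one concentration, 10 µM final, 0.25% DMSO | schedule = 4 h pre-growth plus 48 h compound exposure, 30 °C | detection = OD615 absorbance reading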

[3] = doxorubicin toxicity protection in MRP-1 cells – H69AR cells, CellTiter-Glo, duplicate, MRP-1 activator project, pilot screen (AID 807;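 active = viability increase at or above a cutoff of the median across tested compounds plus 3 SD, cut at about 8.5% in these data, passing the limit was not always enough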;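 note: compound pretreatment 18-22 h then 72 h combined with doxorubicin; 0% = doxorubicin alone and 100% = vehicle without doxorubicin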); conditions: H69AR viability with doxorubicin, CellTiter-Glo luminescence; at 10 µM; stronger effect = higher value
[4] = viability of HCT116 without oncogenic beta-catenin – human colon tumor cells, pilot screen (AID 823;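 active = cell viability at or below a set limit in both duplicate runs, the limit being the all-compound median minus 4 SD, cut at about 23% in these data, passing the limit was not always enough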;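 note: 0% = wells killed by 20 µM Hyamine and 100% = untreated DMSO cell wells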); conditions: HCT116 beta-catenin knockout viability, CellTiter-Glo, 60 h; at 10 µM; stronger effect = lower value
[5] = viability of PTEN-null HCT116 cells – cell-based, HCT116 clonal line, CellTiter-Glo, pilot screen (AID 824;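 active = viability at or below 27.92% in each of two runs, the all-compound median minus 4 SD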;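 note: 0% = 20 µM Hyamine control and 100% = vehicle cell control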); conditions: HCT116 PTEN-deleted viability, 60 h, at 10 µM, stronger effect = lower value
[6] = RAM pathway blockade in budding yeast – dse1pr::URA3 reporter, 5-FOA selection, pilot screen (AID 869;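 active = inhibition over a set limit, the all-compound mean plus 3 SD, in both replicate runs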;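 note: 0% = DMSO wells with no growth and 100% = 10 µM 1-NA-PP1 with full growth; RAM network block rescues cells from 5-FOA so hits raise OD615 growth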); conditions: S. cerevisiae dse1pr::URA3 5-FOA growth, OD615, 2 d; at 10 µM; stronger effect = higher value; strain carries analog-sensitive mutant Cbk1 kinase
[7] = RAM signaling pathway blockade in yeast – S. cerevisiae, Pdr1DBD-CYC8 efflux-inhibited sensitized strain, primary screen (AID 1298);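 note: 0% = DMSO untreated cells without growth and 100% = 10 µM 1-NA-PP1 full growth; higher means more yeast growth rescued from 5-FOA killing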; conditions: S. cerevisiae cbk1-as DSE1-URA3 strain, 5-FOA growth OD615, 2 d; at 50 µM; stronger effect = higher value

CCCCCn1c(=O)[nH]c2cc(C(=O)O)ccc2c1=O
inactive: growth inhibition [1] -13.9% | growth inhibition [2] -12.1% | viability increase [3] -1.3% | viability [4] 102% | viability [5] 90.7% | inhibition [6] 1.91% | RAM network inhibition [7] 2.2%

O=C(NC1CCCCCCC1)c1ccc(CNc2c(N3CCOCC3)c(=O)c2=O)cc1
inactive: growth inhibition [1] 1.56% | growth inhibition [2] 8.42% | viability increase [3] 0.25% | viability [4] 100% | viability [5] 95.6% | inhibition [6] 0.71% | RAM network inhibition [7] 0.92%

CCOC(=O)NC(Nc1nnc(SCC)s1)(C(F)(F)F)C(F)(F)F
inactive: growth inhibition [1] -3.14% | growth inhibition [2] 2.81% | viability increase [3] -2.85% | viability [4] 89.8% | viability [5] 91% | inhibition [6] 1.5% | RAM network inhibition [7] 3.2%

COc1cc(C2C(C(N)=O)=C(C)Nc3nc(CCCO)nn32)cc(OC)c1OC (configuration not stated)
inactive: growth inhibition [1] -3.16% | growth inhibition [2] -9.14% | viability increase [3] -0.36% | viability [4] 101% | viability [5] 95% | inhibition [6] 0.785% | RAM network inhibition [7] 0.15%

Cc1c(C(=O)N2CCCC2)oc2c1-c1[nH]ncc1CC2
inactive: growth inhibition [1] -15.2% | growth inhibition [2] -14.4% | viability increase [3] -1.8% | viability [4] 105% | viability [5] 94.2% | inhibition [6] 0.715% | RAM network inhibition [7] 2.08%

CCOC(=O)N1CCC(NC(=O)CN2C(=O)CSc3nc(C)cc(C)c32)CC1
inactive: growth inhibition [1] -8.91% | growth inhibition [2] 6.29% | viability increase [3] -0.46% | viability [4] 109% | viability [5] 97.7% | inhibition [6] -0.65% | RAM network inhibition [7] 0.43%

[O-]/[N+](=C/c1cccnc1)c1ccc(Br)cc1
inactive: growth inhibition [1] -11.4% | growth inhibition [2] -4.11% | viability increase [3] -4.72% | viability [4] 93.8% | viability [5] 94% | inhibition [6] 2.69% | RAM network inhibition [7] 8.64%

CCc1cc2c(NCC3CCCO3)ncnc2s1 (configuration not stated)
inactive: growth inhibition [1] 2.17% | growth inhibition [2] 9.07% | viability increase [3] 0.8% | viability [4] 102% | viability [5] 95.6% | inhibition [6] 0.34% | RAM network inhibition [7] 4.46%

Cc1cc(C)c(S(=O)(=O)Nc2ccc(OCC(=O)O)cc2)c(C)c1
inactive: growth inhibition [1] -6.34% | growth inhibition [2] -3.2% | viability increase [3] -0.81% | viability [4] 93.7% | viability [5] 90.5% | inhibition [6] -0.28% | RAM network inhibition [7] -0.63%

CCCCCCc1c(O)nc(SCC(=O)O)[nH]c1=O
inactive: growth inhibition [1] 5.63% | growth inhibition [2] 13.4% | viability increase [3] 0.25% | viability [4] 108% | viability [5] 101% | inhibition [6] 2.51% | RAM network inhibition [7] -0.58%

O=C(NC1CCCCC1)N1CCCc2ccccc21
inactive: growth inhibition [1] 2.93% | growth inhibition [2] -1.39% | viability increase [3] -4.89% | viability [4] 86.1% | viability [5] 84% | inhibition [6] 0.345% | RAM network inhibition [7] -1.17%

COc1ccc(N2Cc3cccc(C(=O)NC(C)CCc4ccco4)c3C2=O)cc1 (configuration not stated)
inactive: growth inhibition [1] -3.44% | growth inhibition [2] -3.73% | viability increase [3] 3.67% | viability [4] 95.3% | viability [5] 95.3% | inhibition [6] 1.92% | RAM network inhibition [7] 7.29%

CC(C)COC(=O)C1C2C=CC3(CN(C4CCCC4)C(=O)C13)O2 (configuration not stated)
inactive: growth inhibition [1] -14.1% | growth inhibition [2] -0.515% | viability increase [3] -1.25% | viability [4] 107% | viability [5] 92.8% | inhibition [6] 2.07% | RAM network inhibition [7] 2.04%

O=C(NCc1ccccn1)c1cc2ccccn2n1
inactive: growth inhibition [1] -2.5% | growth inhibition [2] 0.82% | viability increase [3] -0.01% | viability [4] 104% | viability [5] 102% | inhibition [6] 0.245% | RAM network inhibition [7] 3.25%

CCOC(=O)Cn1c(C(C)=O)nc2ccccc21
inactive: growth inhibition [1] -18.1% | growth inhibition [2] -25.1% | viability increase [3] 0.94% | viability [4] 102% | viability [5] 94.8% | inhibition [6] 0.28% | RAM network inhibition [7] 0.32%

CCOC(=O)C1CCN(C(=O)c2ccc(Cl)c(NC3=NC4CS(=O)(=O)CC4S3)c2)CC1 (configuration not stated)
inactive: growth inhibition [1] -13.6% | growth inhibition [2] -14.5% | viability increase [3] -0.09% | viability [4] 107% | viability [5] 89.4% | inhibition [6] 1.65% | RAM network inhibition [7] -0.37%

Fc1cc(Br)ccc1Nc1nc2ccccc2n2nnnc12
inactive: growth inhibition [1] -15.9% | growth inhibition [2] -15% | viability increase [3] -4.01% | viability [4] 91.5% | viability [5] 87.2% | inhibition [6] 1.94% | RAM network inhibition [7] 5.36%

CN(C)c1nc(-c2ccccc2)c2cnn(Cc3ccccc3)c2n1
inactive: growth inhibition [1] -12.5% | growth inhibition [2] -3.25% | viability increase [3] -4.48% | viability [4] 83.8% | viability [5] 75.9% | inhibition [6] 1.59% | RAM network inhibition [7] 6.82%

Brc1ccc(OCCOCCN2CCOCC2)cc1
inactive: growth inhibition [1] -13.4% | growth inhibition [2] -8.66% | viability increase [3] 2.95% | viability [4] 91.7% | viability [5] 93% | inhibition [6] 0.12% | RAM network inhibition [7] 1.24%

CCOC(=O)C1C(=O)NC(SC)=C(C#N)C1c1ccccc1F (configuration not stated)
inactive: growth inhibition [1] -2.39% | growth inhibition [2] -17% | viability increase [3] -2.97% | viability [4] 90.8% | viability [5] 95.5% | inhibition [6] -1% | RAM network inhibition [7] -1.66%

COc1ccccc1N1CCN(C(=O)C2CCN(S(=O)(=O)c3ccccc3)CC2)CC1
inactive: growth inhibition [1] -0.075% | growth inhibition [2] 2.96% | viability increase [3] -1.42% | viability [4] 92.6% | viability [5] 95.6% | inhibition [6] 1.07% | RAM network inhibition [7] 5.76%

Cc1cc(C)c(C#N)c(Oc2ccc(O)cc2)n1
inactive: growth inhibition [1] -14.7% | growth inhibition [2] -10.3% | viability increase [3] -2.42% | viability [4] 98.7% | viability [5] 90.9% | inhibition [6] 2.56% | RAM network inhibition [7] 2.67%

COCCCN(C(=O)Cn1ncc2c(=O)oc3ccc(C)cc3c21)C(C)c1ccncc1 (configuration not stated)
inactive: growth inhibition [1] -16% | growth inhibition [2] -27.4% | viability increase [3] -1.85% | viability [4] 103% | viability [5] 98.3% | inhibition [6] 1.15% | RAM network inhibition [7] 0.85%

CCn1cc(C2=NC(c3ccccc3)CO2)c2ccccc21 (configuration not stated)
inactive: growth inhibition [1] -11% | growth inhibition [2] -8.14% | viability increase [3] -4.95% | viability [4] 91.6% | viability [5] 83.3% | inhibition [6] 1.46% | RAM network inhibition [7] 0.69%

CCOC(=O)C1=C(C)NC(=O)NC1c1ccco1 (configuration not stated)
inactive: growth inhibition [1] 1.02% | growth inhibition [2] -9.79% | viability increase [3] -3.38% | viability [4] 103% | viability [5] 105% | inhibition [6] -0.995% | RAM network inhibition [7] -0.57%

CCOc1ccc(C2c3c(oc4ccccc4c3=O)C(=O)N2CCCN2CCOCC2)cc1OCC (configuration not stated)
inactive: growth inhibition [1] -14% | growth inhibition [2] -31.3% | viability increase [3] -4.89% | viability [4] 102% | viability [5] 88.6% | inhibition [6] 0.48% | RAM network inhibition [7] 1.21%

O=C(c1ccc2c(c1)C(=O)N(Cc1ccco1)C2O)N1CCOCC1 (configuration not stated)
inactive: growth inhibition [1] 1% | growth inhibition [2] -5.05% | viability increase [3] -2.58% | viability [4] 109% | viability [5] 98.3% | inhibition [6] 2.12% | RAM network inhibition [7] 1.94%

O=C(O)CCc1ccc(-c2cccs2)n1-c1ccc(C(=O)O)cc1
inactive: growth inhibition [1] -3.21% | growth inhibition [2] 3.42% | viability increase [3] -0.51% | viability [4] 98.7% | viability [5] 93.5% | inhibition [6] 2.39% | RAM network inhibition [7] -0.68%

COc1cc(C(=O)NCCc2cn3ccccc3n2)cc(OC)c1OC
inactive: growth inhibition [1] -9.42% | growth inhibition [2] -6.93% | viability increase [3] -2.78% | viability [4] 98.4% | viability [5] 95.9% | inhibition [6] 2.1% | RAM network inhibition [7] 2.62%

O=C(NC1CCS(=O)(=O)C1)C1CCCCN1S(=O)(=O)c1ccc(Cl)cc1 (configuration not stated)
inactive: growth inhibition [1] -5.22% | growth inhibition [2] -3.24% | viability increase [3] -1.52% | viability [4] 95% | viability [5] 90.8% | inhibition [6] 1.53% | RAM network inhibition [7] 2.19%

COc1ccc(-c2nc(CS(=O)CC(=O)NCCC3=CCCCC3)c(C)o2)cc1 (configuration not stated)
inactive: growth inhibition [1] 0.225% | growth inhibition [2] 9.63% | viability increase [3] -4.36% | viability [4] 77.1% | viability [5] 79.6% | inhibition [6] 0.475% | RAM network inhibition [7] 3.02%

CCCOc1ccc(N2C(=O)CC(N3CCN(c4ccccc4OC)CC3)C2=O)cc1 (configuration not stated)
inactive: growth inhibition [1] 0.31% | growth inhibition [2] -41.2% | viability increase [3] 0.03% | viability [4] 97.6% | viability [5] 90.8% | inhibition [6] 2.04% | RAM network inhibition [7] 5.49%

COc1ccccc1S(=O)Cc1ccc(C(=O)NCc2ccccc2Cl)o1 (configuration not stated)
inactive: growth inhibition [1] -7.49% | growth inhibition [2] -16.8% | viability increase [3] -1.27% | viability [4] 100% | viability [5] 89.7% | inhibition [6] 2.41% | RAM network inhibition [7] 4.64%

C=CCn1c(C(C)NC(=O)COC)nc2ccccc21 (configuration not stated)
inactive: growth inhibition [1] -2.42% | growth inhibition [2] -4.71% | viability increase [3] -2.08% | viability [4] 98.7% | viability [5] 96.2% | inhibition [6] 0.935% | RAM network inhibition [7] 3.54%

Cc1sc2ncn(CC(=O)NCc3ccccn3)c(=O)c2c1S(=O)(=O)N1CCOCC1
inactive: growth inhibition [1] -11.7% | growth inhibition [2] -5.54% | viability increase [3] 1.3% | viability [4] 101% | viability [5] 99.5% | inhibition [6] 0.485% | RAM network inhibition [7] 3.01%

CCOC(=O)CC(=O)Nc1ccc(Br)cc1C(=O)O
inactive: growth inhibition [1] -18.4% | growth inhibition [2] -18.8% | viability increase [3] 1.24% | viability [4] 101% | viability [5] 97.2% | inhibition [6] 2.16% | RAM network inhibition [7] 7.52%
